Bioassay records (PubChem BioAssay)
In the library only some 1.3% were active in any assay of this set; here they are far more common.
UCH37 inh: inhibitors of human deubiquitinating enzyme UCH37; purified proteasome/UCH37, Ub-AMC cleavage fluorescence; inhibition, % (no concentration beside the values); 330,000 compounds, 0.33% hits; AID 588478;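 active = mean inhibition over replicate wells above about 20%, limit read from the data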;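 note: 0% = compound-free wells with enzyme and 100% = wells lacking proteasome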
Target sequence (Q9Y5K5 whole entry, looked up): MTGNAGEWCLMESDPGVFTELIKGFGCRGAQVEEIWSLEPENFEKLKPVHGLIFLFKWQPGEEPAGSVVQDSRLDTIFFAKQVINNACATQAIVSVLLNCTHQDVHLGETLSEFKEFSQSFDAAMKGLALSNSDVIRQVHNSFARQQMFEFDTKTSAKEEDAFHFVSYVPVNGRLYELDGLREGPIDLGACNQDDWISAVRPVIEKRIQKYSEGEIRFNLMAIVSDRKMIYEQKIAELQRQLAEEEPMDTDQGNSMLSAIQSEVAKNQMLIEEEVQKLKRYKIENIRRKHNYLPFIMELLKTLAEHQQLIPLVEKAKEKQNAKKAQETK
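Signal – fluorescence, ex 355 nm, em 460 nm · System – Proteasome-bound UCH37 · Input – 0.15 nM proteasome as dispensed · Timing – 30 min preincubation with enzyme, 25 min cleavage at room temperature · Read-out basis – percent inhibition of cleavage signal versus uninhibited and no-proteasome wells · Medium – Tris-HCl pH 7.4 with ATP-MgCl2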
CASP6 VEID inh: blocks human caspase-6 cleavage activity | P55212 | 350,000 compounds, 0.53% hits | purified caspase-6, Z-VEID-R110 cleavage fluorescence | AID 686996 | inhibition, % at 12.5 µM;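 active = mean inhibition across replicates at least about 35%, with every replicate also reaching that limit, limit read from the data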;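 note: 0% = median of neutral control wells and 100% = no fluorescence left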
TDP2 absorb: blocks human TDP2 phosphodiesterase activity; O95551; recombinant TDP2, T5PNP hydrolysis, p-nitrophenol absorbance 415 nm; inhibition, % at 12.8 µM; 370,000 compounds, 0.34% hits;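 active = inhibition above the mean of all tested compounds plus 3 SD, set per campaign, cut at about 25% in these data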;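 note: 0% = DMSO with enzyme and 100% = buffer with substrate but no TDP2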
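test system = human TDP2 enzyme | input = TDP2 enzyme at 120 nM final | medium = 50 mM Tris-HCl pH 7.5 with Mg2+, KCl, DTT, BSA | also added = T5PNP substrate, 5 mM | times = 2 h at 37 °C | technique = epi absorbance | benchmarks = high control without enzyme, low control DMSO plus TDP2 | replication = each compound tested once, singlicate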
NSD2 inh: inhibitors of human histone methyltransferase NSD2. NSD2 peptide methylation, AlphaScreen, 120 min. 310,000 compounds, 0.54% hits. O96028. inhibition, % at 12.5 µM; in the data active = inhibition above about 50%
LEDGF integ inh: blocks HIV-1 LEDGF/p75-dependent DNA integration. TR-FRET IN-LEDGF/p75 DNA integration, Eu/Cy5. inhibition, % at 3.7 µM. 370,000 compounds, 0.64% hits. AID 743269;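 active = inhibition above the screen-wide mean plus 3 SD, cut at about 13% in these data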;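 note: signal is the Cy5 over europium emission ratio at 671 and 618 nm; 0% = plate median of compound wells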
IN multimer up: counter-screen for LEDGF/p75 integration inhibitors: HIV-1 integrase multimerization activators; activation, % at 7.7 µM; 2,000 compounds, 17% hits; TR-FRET HIV-1 integrase multimerization, biochemical; shares compounds with LEDGF integ inh; in the data active = activation above about 8.9%
TR-FRET interf: optically interferes with TR-FRET readout in LEDGF counter-screen; 2,000 tested, under 10 active; inhibition, % at 7.7 µM; TR-FRET optical interference counterscreen, HIV-1 IN multimerization; shares compounds with LEDGF integ inh;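 active = inhibition above the mean over all tested compounds plus 3 SD, which no compound reached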;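 note: 0% = integrase with antibodies and DMSO and 100% = antibodies without integrase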
IN-LEDGF confirm: LEDGF/p75-dependent HIV-1 integration inhibition, confirmation | shares compounds with LEDGF integ inh | AID 1053136 | TR-FRET LEDGF/p75-dependent HIV-1 integration, biochemical | 2,000 compounds, 36% hits | inhibition, % at 3.7 µM; in the data active = inhibition above about 14%
* hit, by the source's call; nt = no result shown.

SMILES	UCH37 inh	CASP6 VEID inh	TDP2 absorb	NSD2 inh	LEDGF integ inh	IN multimer up	TR-FRET interf	IN-LEDGF confirm
Cc1ccc(S(=O)(=O)N2CCCC2)cc1C(=O)N1CCN(Cc2ccccc2)CC1	-1.6	-1.2	-2.3	6.0	22.4*	-0.4	2.3	0.5
C=CCc1c(C)nc(-c2ccccc2)nc1NN=Cc1ccncc1	9.9	nt	nt	nt	nt	nt	nt	nt
O=C(CCN1C(=O)/C(=C/c2ccco2)SC1=S)Nc1ccc(C(=O)O)c(O)c1	5.8	73.6*	21.2	26.9	54.2*	11.7*	-59.1	40.0*
Cc1ccc(CN2C(=O)C(CC(C)C)Nc3ncnc(N4CCN(c5ccccn5)CC4)c32)cc1 (configuration not stated)	-0.1	1.5	-7.5	nt	91.2*	0.5	-2.4	-0.3
Cc1ccc(S(=O)(=O)N2CCN(C(=O)COC(=O)c3cccnc3Cl)CC2)c(C)c1	4.1	-0.5	8.1	-2.1	66.3*	-1.9	6.7	1.4
COc1cc(Cc2nccc3cc(OC)c(OC)cc23)c(NC(C)=O)cc1OC	4.0	2.0	1.2	-0.3	0.7	nt	nt	nt
O=[N+]([O-])c1ccc(/C=C/c2ccncc2)cc1	7.0	-1.6	-9.8	7.1	2.8	nt	nt	nt
COc1cc(C(C(=O)NCC2CCCO2)N(C(=O)Cn2nnc3ccccc32)c2ccc(OC)c(OC)c2)ccc1O (configuration not stated)	4.2	-4.4	8.9	-5.9	42.4*	1.4	-5.0	3.4
CCc1nnc(NN=Cc2ccccc2Cl)n1N	7.9	nt	nt	nt	nt	nt	nt	nt
Cc1ccsc1/C=C/C1=Cc2c(sc(NC(=O)CSc3n[nH]c(N)n3)c2C#N)C(C)(C)C1	-31.7	nt	0.4	nt	17.8*	-0.3	1.5	38.8*
Cc1cc(/C=N/O)c(C)n1-c1ccc(Br)cc1	nt	1.2	2.1	1.0	17.7*	-0.5	2.2	-4.6
O=C(Cc1ccc([N+](=O)[O-])cc1)NN=Cc1ccccc1F	-0.4	nt	nt	nt	nt	nt	nt	nt
COc1ccc(OC)c(CNC(=O)CCNC(=O)Cn2ccc3ccccc3c2=O)c1	-0.3	nt	-3.5	-3.3	47.5*	-0.8	4.1	2.6
COc1cc(NC(=O)c2cccnc2)c(Cl)cc1NC(=O)c1ccc(Cl)cc1	-89.4	-1.2	-4.9	0.0	3.6	nt	nt	nt
Cc1cccc(C(=O)ON=C(N)c2cccc([N+](=O)[O-])c2)c1	1.5	nt	nt	nt	nt	nt	nt	nt
CCn1c(C)nc2cc(C(=O)N/N=C/c3ccc(O)c(O)c3O)ccc21	nt	6.3	-9.5	44.6	73.2*	52.5*	-264.4	70.1*
O=[N+]([O-])c1cccc(-c2nc3ccc([N+](=O)[O-])cc3[nH]2)c1	3.8	0.9	2.4	2.5	5.2	nt	nt	nt
O=C(O)CCCNC(=O)/C=C/c1ccco1	0.4	60.4*	0.5	24.2	38.5*	38.0*	-191.7	87.4*
Cc1onc(-c2ccccc2)c1C(=O)NN=C/C=C/c1ccccc1	2.1	nt	nt	nt	nt	nt	nt	nt
CC(=NO)c1c(O)c(C)c(-c2ccccc2)n(-c2ccccc2)c1=O	5.1	nt	nt	nt	nt	nt	nt	nt
CCCc1cc(=O)[nH]c(SCC(=O)NC(=O)OCC)n1	1.9	nt	8.2	-9.4	25.4*	1.1	-5.2	-10.3
CC(C)(C)OC(=O)[C@H](Cc1ccccc1)NC(=O)c1nc[nH]c1C(=O)NCc1ccccc1	1.3	8.0	-1.5	nt	0.6	nt	nt	nt
O=C(Nc1cccc(C2=NCCN2)c1)Nc1cccc(C2=NCCN2)c1	1.5	-36.6	0.5	nt	18.4*	-3.4	12.1	17.9*
O=C(Nc1nccs1)c1ccc(S(=O)(=O)N2CCCCC2)cc1	3.5	0.8	-2.4	nt	15.1*	0.2	-1.1	1.6
COc1cccc(NC(=O)CN(C)C(=O)Cc2ccc3c(c2)OCCO3)c1	-1.5	-96.9	-2.5	-0.2	92.5*	-1.7	8.4	-1.9
CN(c1ccc(C(=O)COC(=O)C2CC2)cc1)S(C)(=O)=O	4.1	-1.5	6.0	0.5	30.6*	0.0	0.0	1.0
O=[N+]([O-])c1cccc(/C=C/c2ccncc2)c1	2.5	1.1	14.5	2.5	19.4*	-0.1	0.7	0.2
